Laboratory results as given in ChEMBL document CHEMBL3797085, “Structure-Based Design and Synthesis of Novel Inhibitors Targeting HDAC8 from Schistosoma mansoni for the Treatment of Schistosomiasis” (J Med Chem, 2016).

Key:
Schistosoma mansoni [1] = assay: Antiparasitic activity against schistosomula stage of Schistosoma mansoni assessed as parasite viability at 10 uM after 48 hrs by Alamar Blue assay relative to control; assay type: functional
Summary of the method: (§1)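 Mechanically transformed S. mansoni schistosomula, 100 per well, in Medium 199 with 10% FCS, penicillin, streptomycin and rifampicin, held 3 h at 37°C/5% CO2 before use. […] Resazurin added at 48 h; fluorescence (ex 530/em 590 nm) read 24 h later, corrected for drug-medium background. Ethanol-killed larvae as dead control. Triplicate wells, two biological replicates.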

Schistosoma mansoni [2] = assay: Antiparasitic activity against schistosomula stage of Schistosoma mansoni assessed as parasite viability at 20 uM after 48 hrs by Alamar Blue assay relative to control; assay type: functional; summary of the method: as §1
[3] = Cytotoxicity against HEK293 cells assessed as cell viability at 50 uM after 24 hrs by Alamar Blue assay relative to control; assay type: cell-based; conditions: human, read-out: Activity
Summary of the method: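 AlamarBlue added after 24 h, incubated a further 21 h; resorufin fluorescence ex 560/em 590 nm. Triplicates; viability relative to untreated cells; daunorubicin positive control.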

Histone deacetylase 8 [4] = molecular target: T1, Histone deacetylase 8 (Schistosoma mansoni, UniProt A5H660); assay: Inhibition of recombinant Schistosoma mansoni HDAC8 expressed in Escherichia coli using Fluor de Lys as substrate preincubated for 90 mins followed by BML-KI176 addition measured after 45 mins by fluorescence assay
T1 sequence (A5H660 whole entry): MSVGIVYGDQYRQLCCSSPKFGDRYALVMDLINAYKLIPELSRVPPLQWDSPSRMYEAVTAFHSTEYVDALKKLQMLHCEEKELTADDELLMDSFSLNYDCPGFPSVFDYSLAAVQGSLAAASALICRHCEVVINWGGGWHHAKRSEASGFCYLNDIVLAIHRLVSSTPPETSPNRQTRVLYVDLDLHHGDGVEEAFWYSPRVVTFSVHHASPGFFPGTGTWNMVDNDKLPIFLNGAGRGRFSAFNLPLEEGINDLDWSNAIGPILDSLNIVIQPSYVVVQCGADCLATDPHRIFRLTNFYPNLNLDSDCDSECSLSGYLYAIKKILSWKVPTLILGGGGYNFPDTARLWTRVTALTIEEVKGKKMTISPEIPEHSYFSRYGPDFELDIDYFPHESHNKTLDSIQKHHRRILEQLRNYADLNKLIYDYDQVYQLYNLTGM
Summary of the method: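 smHDAC8 produced in E. coli. Fluor de Lys kit: compound, Fluor de Lys-HDAC8 substrate (50 µM) and enzyme incubated 90 min at 37°C, then Developer II for 45 min at 30°C. Reaction stopped with trichostatin A (2 µM). Fluorescence read at ex 390/em 460 nm. IC50 given as mean ± S.E.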

Histone deacetylase 8 [5] = molecular target: T2, Histone deacetylase 8 (Homo sapiens, UniProt Q9BY41); assay: Inhibition of recombinant human HDAC8 using Fluor de Lys as substrate preincubated for 90 mins followed by BML-KI176 addition measured after 45 mins by fluorescence assay
T2 sequence (Q9BY41 whole entry): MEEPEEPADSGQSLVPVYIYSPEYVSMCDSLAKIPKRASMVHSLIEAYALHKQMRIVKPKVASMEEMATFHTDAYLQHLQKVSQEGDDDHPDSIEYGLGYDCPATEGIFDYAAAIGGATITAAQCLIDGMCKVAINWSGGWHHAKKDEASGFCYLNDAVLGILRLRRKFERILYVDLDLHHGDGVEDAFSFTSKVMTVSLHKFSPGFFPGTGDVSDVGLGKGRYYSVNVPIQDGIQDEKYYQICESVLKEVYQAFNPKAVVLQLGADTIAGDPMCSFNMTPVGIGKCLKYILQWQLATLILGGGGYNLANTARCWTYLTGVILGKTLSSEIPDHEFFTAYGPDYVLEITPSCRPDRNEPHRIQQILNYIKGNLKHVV

Histone deacetylase 1 = Histone deacetylase 1 (Homo sapiens, UniProt Q13547); assay: Inhibition of recombinant human HDAC1 using Cbz-(Ac)Lys-AMC as substrate preincubated for 90 mins followed by trypsin addition measured after 20 mins by fluorescence assay
Chain of Histone deacetylase 1 (Q13547 whole entry): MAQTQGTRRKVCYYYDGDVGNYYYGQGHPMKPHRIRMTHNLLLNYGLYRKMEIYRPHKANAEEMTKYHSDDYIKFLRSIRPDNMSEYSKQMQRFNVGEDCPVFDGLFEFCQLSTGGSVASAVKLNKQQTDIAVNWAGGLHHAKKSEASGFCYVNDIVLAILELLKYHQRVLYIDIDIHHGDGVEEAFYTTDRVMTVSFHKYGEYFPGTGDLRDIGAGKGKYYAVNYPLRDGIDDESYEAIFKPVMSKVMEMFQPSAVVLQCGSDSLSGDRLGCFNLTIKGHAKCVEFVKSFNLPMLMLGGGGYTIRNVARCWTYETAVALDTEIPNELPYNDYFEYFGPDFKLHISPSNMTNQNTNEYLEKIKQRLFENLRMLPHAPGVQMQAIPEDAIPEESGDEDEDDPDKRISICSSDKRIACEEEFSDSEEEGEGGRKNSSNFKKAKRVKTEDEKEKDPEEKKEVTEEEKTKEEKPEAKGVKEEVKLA

[6] = molecular target: T3, Protein deacetylase HDAC6 (Homo sapiens, UniProt Q9UBN7); assay: Inhibition of recombinant human HDAC6 using Cbz-(Ac)Lys-AMC as substrate preincubated for 90 mins followed by trypsin addition measured after 20 mins by fluorescence assay
T3 sequence (Q9UBN7 whole entry): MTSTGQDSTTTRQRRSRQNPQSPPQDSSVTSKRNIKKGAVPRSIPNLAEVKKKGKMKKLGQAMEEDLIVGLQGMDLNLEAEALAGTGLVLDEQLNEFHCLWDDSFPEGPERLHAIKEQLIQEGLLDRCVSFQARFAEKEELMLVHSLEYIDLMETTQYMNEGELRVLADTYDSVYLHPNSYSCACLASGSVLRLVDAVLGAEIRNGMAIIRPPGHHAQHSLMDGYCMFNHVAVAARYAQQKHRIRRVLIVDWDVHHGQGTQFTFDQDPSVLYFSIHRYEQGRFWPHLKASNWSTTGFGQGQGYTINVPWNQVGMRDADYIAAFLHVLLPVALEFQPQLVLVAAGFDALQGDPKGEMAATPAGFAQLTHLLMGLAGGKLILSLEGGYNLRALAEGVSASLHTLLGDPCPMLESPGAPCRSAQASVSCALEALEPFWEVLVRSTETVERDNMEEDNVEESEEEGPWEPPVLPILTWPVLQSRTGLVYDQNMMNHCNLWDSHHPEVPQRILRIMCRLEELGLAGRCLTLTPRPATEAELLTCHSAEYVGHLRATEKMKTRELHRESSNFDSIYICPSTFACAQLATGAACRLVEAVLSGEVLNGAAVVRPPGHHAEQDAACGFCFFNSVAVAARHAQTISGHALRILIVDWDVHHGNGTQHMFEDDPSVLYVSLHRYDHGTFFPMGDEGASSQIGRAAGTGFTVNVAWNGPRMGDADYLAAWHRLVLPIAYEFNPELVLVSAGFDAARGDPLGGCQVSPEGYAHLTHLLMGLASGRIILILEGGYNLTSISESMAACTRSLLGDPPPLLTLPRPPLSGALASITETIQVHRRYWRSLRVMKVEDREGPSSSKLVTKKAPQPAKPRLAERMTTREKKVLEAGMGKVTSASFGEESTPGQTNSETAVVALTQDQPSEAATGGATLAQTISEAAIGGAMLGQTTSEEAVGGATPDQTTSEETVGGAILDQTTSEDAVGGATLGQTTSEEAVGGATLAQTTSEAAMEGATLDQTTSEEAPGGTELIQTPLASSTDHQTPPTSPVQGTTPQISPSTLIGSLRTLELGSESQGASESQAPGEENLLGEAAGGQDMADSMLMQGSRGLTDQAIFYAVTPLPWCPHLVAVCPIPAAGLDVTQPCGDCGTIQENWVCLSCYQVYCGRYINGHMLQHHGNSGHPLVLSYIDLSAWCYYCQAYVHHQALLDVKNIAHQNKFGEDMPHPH

SMILES	Activity (Schistosoma mansoni [1]) [%]	Activity (Schistosoma mansoni [2]) [%]	viability at 24 h, 50 µM [3] [%]	IC50 (Histone deacetylase 8 [4]; read-out: IC50) [nM]	IC50 (Histone deacetylase 8 [5]; read-out: IC50) [nM]	IC50 (Histone deacetylase 1; read-out: IC50) [nM]	IC50 ([6]; read-out: IC50) [nM]	IC50 (Histone deacetylase 8 [4])	IC50 (Histone deacetylase 8 [5])	IC50 (Histone deacetylase 1)	IC50 [6]
O=C(NO)c1ccc(Cl)c(NC(=O)c2ccc([N+](=O)[O-])cc2)c1	85.3	68.1	79.1	394							
Cc1ccc(C(=O)NO)cc1NC(=O)c1ccccc1	82.9	72.4	71.2	116	204	8400	900				
COC(=O)c1ccc(OC)c(NC(=O)c2ccc(-c3ccccc3)cc2)c1			47.2					Not Active	Not Active	Not Active	Not Active
O=C(NO)c1ccc(Cl)c(NC(=O)c2cccc(OCc3ccccc3)c2)c1	73.8	68.6	74.4	378	214	9400	1500				
CC(C)Oc1ccc(C(=O)NO)cc1NC(=O)c1ccccc1	75	68.7	129	220	29	3600	2600				
CCOc1ccc(C(=O)NO)cc1NC(=O)c1ccccc1	89.7		70.4	129	172	4600	1300				
COc1ccc(C(=O)Nc2cc(C(=O)NO)ccc2Cl)cc1	63.2	60.7	62.5	147	236	4100	130				
O=C(NO)c1cccc(NC2CCCCC2)c1	82.7		70.7	3630	830	130000					
CC1Sc2ccc(C(=O)NO)cc2NC1=O (stereo unspecified)				1480	970	27500	3600				
O=C(NO)c1cccc(NC(=O)c2ccccc2)c1	79.2	75.6		468	582						
O=C(C1CCCCC1)N1CC(=O)N2CCc3ccccc3C2C1 (stereo unspecified) [PRAZIQUANTEL]	92	89									
O=C1CCSc2ccc(C(=O)NO)cc2N1				1220	620	9800	1300				
CCCOc1ccc(C(=O)NO)cc1NC(=O)c1ccccc1			97.4	267							
COc1ccc(C(=O)O)cc1NC(=O)c1ccc(-c2ccccc2)cc1								Not Active	Not Active	Not Active	Not Active
O=C(NO)c1ccc(Cl)c(NC(=O)c2ccccc2)c1	84.7		72.2	67	120	11600	120				
CCOc1ccc(C(=O)Nc2cc(C(=O)NO)ccc2OC)cc1			87.7	305	438	4400	1000				
O=C(NO)c1ccc(Cl)c(NC(=O)c2ccc(Oc3ccccc3)cc2)c1				979	1080	8500	150				
O=C(NO)c1ccc2ccccc2n1	95.6		73.3	8200	582						
COc1ccc(C(=O)NO)cc1OCc1ccccc1				268							
Cc1ccc(C(=O)NO)cc1NC(=O)c1ccc2ccccc2n1	74.9	59.4		96.1	30.3	2700	90				
COc1ccc(C(=O)NO)cc1NC(=O)c1cccc(-c2ccccc2)c1	58.8	57	76.2	290							
COc1ccc(Cn2ccc3ccc(C(=O)NO)cc32)cc1	70.6	62.3		436							
COc1ccc(C(=O)NO)cc1NC(=O)c1ccc(Cl)cc1			92.6	146	240	2900	900				
